According to ChEMBL document CHEMBL2346664, “Synthesis, characterization and in vitro anticancer evaluation of novel 1,2,4-triazolin-3-one derivatives” (2013):

Key:
Assay type in all cases: functional
BT-549 = assay: Growth inhibition of human BT549 cells assessed as cell growth at 10 '-6 M after 48 hrs by sulforhodamine B assay; details: BT-549, 48 h, read-out: Activity
Procedure, shortened: (§1)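 Percent growth at each of the five concentrations of the 48 h continuous-exposure NCI SRB screen. Drug stocks were in DMSO at 400× the top final concentration and diluted in medium with gentamicin. Growth was calculated as [(Ti-Tz)/(C-Tz)]×100 when Ti ≥ Tz, or [(Ti-Tz)/Tz]×100 when Ti < Tz. Tz plates were fixed at drug addition; untreated wells served as control. Absorbance was read at 515 nm.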

ACHN = assay: Growth inhibition of human ACHN cells assessed as cell growth at 10 '-6 M after 48 hrs by sulforhodamine B assay; details: read-out: Activity; procedure, shortened: as §1
A549 [1] = assay: Growth inhibition of human A549 cells assessed as growth inhibition at 10 uM after 48 hrs by sulforhodamine B assay; details: A549, 48 h, read-out: GI
Procedure, shortened: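 Percent growth inhibition from the single 10^-5 M NCI-60 screen, reported as 100 minus growth percent. Growth percent was measured after 48 h drug exposure at 37 °C, 5% CO2, using TCA fixation, SRB staining and absorbance at 515 nm, against untreated controls and time-zero plates.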

K562 = assay: Growth inhibition of human K562 cells assessed as growth inhibition at 10 uM after 48 hrs by sulforhodamine B assay; details: K562, 48 h, read-out: GI
SW-620 = assay: Growth inhibition of human SW620 cells assessed as cell growth at 10 '-6 M after 48 hrs by sulforhodamine B assay; details: SW-620, 48 h, read-out: Activity
NCI-H23 [2] = assay: Growth inhibition of human NCI-H23 cells assessed as cell growth at 10 '-6 M after 48 hrs by sulforhodamine B assay; details: NCI-H23, 48 h, read-out: Activity
RPMI-8226 [3] = assay: Growth inhibition of human RPMI8226 cells assessed as cell growth at 10 '-6 M after 48 hrs by sulforhodamine B assay; details: RPMI-8226, 48 h, read-out: Activity
CAKI-1 = assay: Growth inhibition of human CAKI-1 cells assessed as cell growth at 10 '-7 M after 48 hrs by sulforhodamine B assay; details: CAKI-1, 48 h, read-out: Activity; procedure, shortened: as §1
OVCAR-3 = assay: Growth inhibition of human OVCAR3 cells assessed as cell growth at 10 '-7 M after 48 hrs by sulforhodamine B assay; details: OVCAR-3, 48 h, read-out: Activity
[4] = Growth inhibition of human NCI-ADR-RES cells assessed as cell growth at 10 '-4 M after 48 hrs by sulforhodamine B assay; details: read-out: Activity
IGROV-1 = assay: Growth inhibition of human IGROV1 cells assessed as cell growth at 10 '-4 M after 48 hrs by sulforhodamine B assay; details: IGROV-1, 48 h, read-out: Activity
M14 = assay: Growth inhibition of human M14 cells assessed as cell growth at 10 '-4 M after 48 hrs by sulforhodamine B assay; details: M14, 48 h, read-out: Activity
KM12 = assay: Growth inhibition of human KM12 cells assessed as cell growth at 10 '-4 M after 48 hrs by sulforhodamine B assay; details: KM12, 48 h, read-out: Activity
RPMI-8226 [5] = assay: Growth inhibition of human RPMI8226 cells assessed as cell growth at 10 '-8 M after 48 hrs by sulforhodamine B assay; details: RPMI-8226, 48 h, read-out: Activity
SK-OV-3 = assay: Growth inhibition of human SKOV3 cells after 48 hrs by sulforhodamine B assay; details: SK-OV-3, 48 h
NCI-H460 = assay: Growth inhibition of human NCI-H460 cells assessed as cell growth at 10 '-4 M after 48 hrs by sulforhodamine B assay; details: NCI-H460, 48 h, read-out: Activity
SR = assay: Growth inhibition of human SR cells assessed as cell growth at 10 '-4 M after 48 hrs by sulforhodamine B assay; details: read-out: Activity
T47D = assay: Growth inhibition of human T47D cells assessed as cell growth at 10 '-5 M after 48 hrs by sulforhodamine B assay; details: read-out: Activity
DU-145 = assay: Growth inhibition of human DU145 cells assessed as cell growth at 10 '-5 M after 48 hrs by sulforhodamine B assay; details: DU-145, 48 h, read-out: Activity
OVCAR-4 = assay: Growth inhibition of human OVCAR4 cells after 48 hrs by sulforhodamine B assay; details: OVCAR-4, 48 h
Procedure, shortened: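 NCI 60-cell-line five-dose screen over 0.01, 0.1, 1, 10 and 100 µM, with 48 h continuous exposure at 37 °C and 5% CO2 after 24 h pre-incubation (5,000–40,000 cells/well). Cells were TCA-fixed (10% final for adherent, 16% for suspension), stained with SRB and read at 515 nm. GI50 was solved from [(Ti−Tz)/(C−Tz)]×100 = 50 against time-zero plates.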

SK-MEL-28 = assay: Growth inhibition of human SK-MEL-28 cells after 48 hrs by sulforhodamine B assay; details: SK-MEL-28, 48 h
SF-539 = assay: Growth inhibition of human SF539 cells after 48 hrs by sulforhodamine B assay; details: SF-539, 48 h
SF-295 = assay: Growth inhibition of human SF295 cells after 48 hrs by sulforhodamine B assay; details: SF-295, 48 h
SN12C = assay: Growth inhibition of human SN12C cells assessed as growth inhibition at 10 uM after 48 hrs by sulforhodamine B assay; details: read-out: GI
HCT-116 = assay: Growth inhibition of human HCT116 cells assessed as cell growth at 10 '-7 M after 48 hrs by sulforhodamine B assay; details: HCT-116, 48 h, read-out: Activity
NCI-H23 [6] = assay: Growth inhibition of human NCI-H23 cells assessed as cell growth at 10 '-7 M after 48 hrs by sulforhodamine B assay; details: NCI-H23, 48 h, read-out: Activity
A549 [7] = assay: Growth inhibition of human A549 cells assessed as cell growth at 10 '-7 M after 48 hrs by sulforhodamine B assay; details: A549, 48 h, read-out: Activity; procedure, shortened: as §1
786-0 = assay: Growth inhibition of human 786-0 cells assessed as cell growth at 10 '-8 M after 48 hrs by sulforhodamine B assay; details: 786-0, 48 h, read-out: Activity; procedure, shortened: as §1
Malme-3M = assay: Growth inhibition of human MALME-3M cells assessed as cell growth at 10 '-5 M after 48 hrs by sulforhodamine B assay; details: read-out: Activity
UACC-257 = assay: Growth inhibition of human UACC257 cells assessed as cell growth at 10 '-8 M after 48 hrs by sulforhodamine B assay; details: UACC-257, 48 h, read-out: Activity
SNB-75 = assay: Growth inhibition of human SNB75 cells assessed as cell growth at 10 '-8 M after 48 hrs by sulforhodamine B assay; details: SNB-75, 48 h, read-out: Activity
[8] = read-out: LD50 (the source's name)

With `Cc1cc(=O)oc2cc(OCCn3c(C)nn(-c4ccc(Cl)cc4)c3=O)ccc12` the growth at 1 µM (BT-549) was 89%, the growth at 1 µM (ACHN) was 95% and the inhibition of growth at 10 µM (A549 [1]) was 69.8%. It also gave an inhibition of growth at 10 µM (K562) of 83.7%, a growth at 1 µM (SW-620) of 68% and a growth at 1 µM (NCI-H23 [2]) of 64%. The growth at 1 µM (RPMI-8226 [3]) was 95%, the growth at 0.1 µM (CAKI-1) was 92% and the growth at 0.1 µM (OVCAR-3) was 110%. The growth at 100 µM [4] was 2%, the growth at 100 µM (IGROV-1) was 41% and the growth at 100 µM (M14) was 28%. The growth at 100 µM (KM12) was 12%, the growth at 0.01 µM (RPMI-8226 [5]) was 101% and the GI50 (SK-OV-3) was 3.36 µM. The TGI (SK-OV-3) was 4.88 µM, the CC50 (SK-OV-3; [8]) was greater than 1 µM and the growth at 100 µM (NCI-H460) was 8%. It also gave a growth at 100 µM (SR) of -13%, a growth at 10 µM (T47D) of 45% and a growth at 10 µM (DU-145) of 18%. It also gave a GI50 (OVCAR-4) of 2.68 µM, a CC50 (OVCAR-4; [8]) greater than 1 µM and a GI50 (SK-MEL-28) of 3.13 µM. The TGI (SK-MEL-28) was greater than 1 µM, the CC50 (SK-MEL-28; [8]) was greater than 1 µM and the GI50 (SF-539) was 4.06 µM. It also gave a TGI (SF-539) of 4.74 µM, a CC50 (SF-539; [8]) greater than 1 µM and a GI50 (SF-295) of 4.73 µM. The TGI (SF-295) was greater than 1 µM, the CC50 (SF-295; [8]) was greater than 1 µM and the inhibition of growth at 10 µM (SN12C) was 48.2%. The growth at 0.1 µM (HCT-116) was 98%, the growth at 0.1 µM (NCI-H23 [6]) was 91% and the growth at 0.1 µM (A549 [7]) was 98%. It also gave a growth at 0.01 µM (786-0) of 103%, a growth at 10 µM (Malme-3M) of 28% and a growth at 0.01 µM (UACC-257) of 95%. The growth at 0.01 µM (SNB-75) was 88%.
